pIC50: −log10 of the molar value.
Key:
HT-29 [1] = assay: Tested for cytotoxicity against Colon carcinoma type HT-29 cell line expressing MDR-1 (-) gene; assay type: functional, cell-based; conditions: Homo sapiens
Outline: (§1)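 XTT assay; 10,000 tumor cells/well preincubated 24 h at 37 °C, 5% CO2, then drug added directly from DMSO stocks over 100 fM to […] range. After 72 h XTT added, 4 h further incubation, OD read at 450 nm. IC50 (50% growth inhibition) derived from viability–dilution plots of duplicate runs.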

A2780 = assay: Tested for cytotoxicity against Ovarian carcinoma parental type A2780 cell line expressing MDR-1 (-) gene; assay type: functional, cell-based; conditions: Homo sapiens; outline: as §1
VCR100 = assay: Tested for cytotoxicity against T-lymphoblastoide VC resistant type VCR 100 cell line expressing MDR-1 (+) gene; assay type: functional, cell-based, Homo sapiens; outline: as §1
SW480 = assay: Tested for cytotoxicity against Colon adenocarcinoma resistant type SW480 cell line expressing MDR-1 (+) gene; ~50% cells affected by drug; assay type: functional, cell-based; conditions: Homo sapiens; outline: as §1
[2] = Tested for half life period at 37 degree Celsius in PBS buffer at 11.8 pH containing porcine liver esterase; assay type: ADME, Sus scrofa; conditions: pig, pH 11.8
Outline: (§2)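 Drug at 37 °C in acetonitrile–aqueous buffer (20/80 vol%) at set pH, in human serum, or with pig liver carboxylic ester hydrolase. Serum samples pre-separated on C18 cartridges. Aliquots mixed 1:1 with acetonitrile, centrifuged, supernatant analysed by HPLC peak areas. First-order log conversion–time plots; k_obs and t1/2 from slopes; mean ± SD.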

[3] = Tested for half life period at 37 degree Celsius in PBS buffer at 7.3 pH in containing porcine liver esterase; assay type: ADME, Sus scrofa; conditions: pig, pH 7.3; outline: as §2
ADR5000 cell line = assay: Tested for cytotoxicity against Doxo resistant A2780 type ADR5000 cell line expressing MDR-1 (++) gene; assay type: functional, cell-based; conditions: Homo sapiens; outline: as §1
MOLT-3 = assay: Tested for cytotoxicity against parental T-cell leukemia type Molt 3 cell line expressing MDR-1 (-) gene; assay type: functional, cell-based; conditions: Homo sapiens; outline: as §1
[4] = Tested for half life period at 37 degree Celsius in PBS buffer at 7.3 pH containing porcine liver esterase; assay type: ADME, Sus scrofa; conditions: pig, pH 7.3; outline: as §2
[5] = target: T1, S-formylglutathione hydrolase (Sus scrofa) (UniProt Q9GJT2); assay: Tested for rate constant at 37 degree Celsius in PBS buffer at 11.8 pH containing porcine liver esterase expressed in 10 e-3 min e-1; outline: as §2
T1 sequence (whole entry): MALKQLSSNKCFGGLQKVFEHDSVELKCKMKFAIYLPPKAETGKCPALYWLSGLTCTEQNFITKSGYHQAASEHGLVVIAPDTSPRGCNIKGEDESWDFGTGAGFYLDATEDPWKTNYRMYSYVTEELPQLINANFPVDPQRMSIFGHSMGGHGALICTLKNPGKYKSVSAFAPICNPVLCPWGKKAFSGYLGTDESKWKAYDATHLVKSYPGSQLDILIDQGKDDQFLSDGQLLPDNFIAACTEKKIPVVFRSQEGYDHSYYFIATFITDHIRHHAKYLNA

MOVP-3 = assay: Tested for cytotoxicity against VP 16 resistant Molt3 type MOVP-3 cell line expressing MDR-1 (++) gene; assay type: functional, cell-based; conditions: Homo sapiens; outline: as §1
[6] = target: Cholinesterase (Homo sapiens) (UniProt P06276); assay: Tested for rate constant at 37 degree Celsius in PBS buffer at 7.3 pH in human serum containing porcine liver esterase expressed in 10 e-3 min e-1; assay type: cell-free
Outline: (§3)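 Prodrug dissolved at 37 °C in 20/80 vol% acetonitrile–aqueous PBS at the stated pH, in human serum, or with pig liver carboxylic ester hydrolase. Serum samples were pre-cleaned on C18 cartridges. Aliquots were quenched with an equal volume of acetonitrile and centrifuged, and the supernatant was analysed by HPLC peak area. k_obs was taken from the slope of first-order log conversion–time plots and reported as mean ± SD.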

[7] = Tested for half life period at 37 degree Celsius in PBS buffer at 8.0 pH containing human serum esterase; assay type: ADME; conditions: pH 8; outline: as §2
[8] = target: Cholinesterase (Homo sapiens) (UniProt P06276); assay: Tested for rate constant at 37 degree Celsius in PBS buffer at 10.5 pH containing human serum esterase expressed in 10 e-3 min e-1; outline: as §3
[9] = Tested for half life period at 37 degree Centigrade in PBS buffer at 7.3 pH containing human serum esterase; assay type: ADME; conditions: pH 7.3; outline: as §2
[10] = Tested for half life period at 37 degree Celsius in PBS buffer at 10.5 pH containing human serum esterase; assay type: ADME; conditions: pH 10.5; outline: as §2
[11] = Tested for half life period at 37 degree Celsius in PBS buffer at 8.8 pH containing human serum esterase; assay type: ADME; conditions: pH 8.8; outline: as §2
[12] = target: Cholinesterase (Homo sapiens) (UniProt P06276); assay: Tested for rate constant at 37 degree Celsius in PBS buffer at 8.0 pH containing human serum esterase expressed in 10 e-3 min e-1; outline: as §3
[13] = target: Cholinesterase (Homo sapiens) (UniProt P06276); assay: Tested for rate constant at 37 degree Celsius in PBS buffer at 8.8 pH containing human serum esterase expressed in 10 e-3 min e-1; outline: as §3
HT-29 [14] = assay: Tested for cytotoxicity against Colon carcinoma type HT-29 cell line expressing MDR-1 (-) gene; 35% of cells were affected; assay type: functional, cell-based; conditions: Homo sapiens; outline: as §1

Cholinesterase (Homo sapiens), sequence (P06276 whole entry): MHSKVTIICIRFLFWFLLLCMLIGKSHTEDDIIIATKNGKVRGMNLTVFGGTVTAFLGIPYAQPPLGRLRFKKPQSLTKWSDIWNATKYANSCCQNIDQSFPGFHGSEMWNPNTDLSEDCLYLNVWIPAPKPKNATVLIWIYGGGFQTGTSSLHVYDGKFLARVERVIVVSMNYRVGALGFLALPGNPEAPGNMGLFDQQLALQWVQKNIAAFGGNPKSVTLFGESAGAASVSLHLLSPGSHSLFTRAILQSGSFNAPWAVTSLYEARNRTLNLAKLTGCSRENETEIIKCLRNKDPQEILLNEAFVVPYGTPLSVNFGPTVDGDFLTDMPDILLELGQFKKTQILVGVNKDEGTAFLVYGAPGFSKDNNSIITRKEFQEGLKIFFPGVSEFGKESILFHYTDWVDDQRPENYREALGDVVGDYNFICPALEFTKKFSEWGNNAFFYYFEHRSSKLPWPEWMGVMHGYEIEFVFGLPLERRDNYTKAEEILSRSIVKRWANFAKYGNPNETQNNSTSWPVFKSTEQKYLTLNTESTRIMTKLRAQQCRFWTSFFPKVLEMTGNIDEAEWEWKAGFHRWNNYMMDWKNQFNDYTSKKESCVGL

Row | SMILES | pIC50 (HT-29 [1]) | pIC50 (A2780) | pIC50 (VCR100) | pIC50 (SW480) | half-life [2] | half-life [3] | pIC50 (ADR5000 cell line) | pIC50 (MOLT-3) | half-life [4] | K obs [5] | pIC50 (MOVP-3) | K obs [6] | half-life [7] | K obs [8] | half-life [9] | half-life [10] | half-life [11] | K obs [12] | K obs [13] | pIC50 (HT-29 [14])
1 | COc1cc([C@@H]2c3cc4c(cc3C(O[C@@H]3O[C@H]5CO[C@@H](C)O[C@H]5[C@H](O)[C@@H]3O)C3COC(=O)[C@@H]32)OCO4)cc(OC)c1OC(=O)OCC1COC(C)(C)O1 (stereo partly drawn) | 8.46 | 7.05 | 5.49 | 6.96 | 1.39 h | 12.5 h | 5.19 | 8.00 | 0.236 h | 8.33 | 7.92 | – | – | – | – | – | – | – | – | –
2 | COc1cc([C@@H]2c3cc4c(cc3C(O[C@@H]3O[C@H]5CO[C@@H](C)O[C@H]5[C@H](O)[C@@H]3O)C3COC(=O)[C@@H]32)OCO4)cc(OC)c1OC(=O)OCC(O)CO (stereo partly drawn) | 8.24 | 6.24 | 5.12 | 6.96 | – | – | 4.42 | 7.46 | – | – | 7.30 | 12.4 | 3.61 h | 100 | 0.934 h | 6.93 min | 1.62 h | 3.2 | 7.14 | –
3 | COc1cc([C@@H]2c3cc4c(cc3[C@@H](O[C@@H]3O[C@@H]5CO[C@@H](C)O[C@H]5[C@H](O)[C@H]3O)[C@H]3COC(=O)[C@H]23)OCO4)cc(OC)c1O [ETOPOSIDE] | – | 4.19 | 4.81 | 4.30 | – | – | 4.00 | 7.19 | – | – | 5.12 | – | – | – | – | – | – | – | – | 5.00
